Compounds with a hit are over-represented: about 6.8% of the library has one in this group of screens.
HSF1 inh: HSF1 inhibition. NIH3T3-HGL HSE-luciferase, MG132-induced, luminescence 8 h; active compounds read low. activity change, negative = inhibition, % at 7.5 µM (by protocol). actives 0.77% (n = 300,000);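 active = more than half of replicate wells show activity change below -50%, luminescence cut by over half; inconclusive = some wells, but at most half, below -50%; inactive = no replicate well below -50%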;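 note: luciferase reports HSF-1 transcriptional activity via heat shock element; 0% = median of DMSO wells and -100% = zero luminescence signal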
AI-2 QS mod: modulates the Vibrio harveyi AI-2 quorum sensing system. activity change, % at 7.5 µM. Vibrio harveyi JMH597 AI-2 luminescence/OD600 ratio, 9 h; active compounds read low; strain lacks LuxN and CqsS sensors; 0 = neutral-control median. actives 0.4% (n = 300,000). AID 2094; in the data active = activity change below about -75%, passing the limit was not always enough; inconclusive = no clear call, values can overlap the other calls;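 note: luminescence divided by OD600 gain over 9 h not by final OD600 alone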
ALR H2O2 inh: blocks human ALR sulfhydryl oxidase activity; AID 485317; inhibition, % (no concentration beside the values); purified ALR, DTT oxidation, H2O2 HRP-luminol luminescence; actives 3.8% (n = 290,000);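 active = mean replicate inhibition above about 79%, with every replicate also reaching it, limit read from the data; inconclusive = only one of the two criteria met; inactive = mean below limit and not every replicate reaching it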
Target sequence (P55789 whole entry, looked up): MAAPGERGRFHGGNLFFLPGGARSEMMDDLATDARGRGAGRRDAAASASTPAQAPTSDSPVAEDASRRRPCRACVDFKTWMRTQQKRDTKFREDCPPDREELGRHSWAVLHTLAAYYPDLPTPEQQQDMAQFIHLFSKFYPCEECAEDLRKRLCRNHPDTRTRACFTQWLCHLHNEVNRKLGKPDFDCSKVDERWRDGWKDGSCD
HSF1 activator: increases HSF-1 driven luciferase reporter signal | NIH3T3-HGL HSF-1 luciferase reporter, MG132, 8 h; 100% = twice DMSO control signal | activation, % at 9 µM | actives 1.7% (n = 300,000) | AID 504408;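 active = mean replicate activation of at least 50% with a set share of replicates each reaching 50%; inconclusive = only one of those two conditions met; inactive = mean below 50% and too few replicates reaching it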;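 note: 0% = median of the neutral control wells and 100% = twice that signal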
PHOSPHO1 block: PHOSPHO1 (human) inhibition; recombinant PHOSPHO1, absorbance phosphatase assay; inhibition, % at 13.3 µM; Q8TCT1; actives 1.1% (n = 290,000); in the data active = inhibition above about 60%
Target sequence (Q8TCT1 whole entry, looked up): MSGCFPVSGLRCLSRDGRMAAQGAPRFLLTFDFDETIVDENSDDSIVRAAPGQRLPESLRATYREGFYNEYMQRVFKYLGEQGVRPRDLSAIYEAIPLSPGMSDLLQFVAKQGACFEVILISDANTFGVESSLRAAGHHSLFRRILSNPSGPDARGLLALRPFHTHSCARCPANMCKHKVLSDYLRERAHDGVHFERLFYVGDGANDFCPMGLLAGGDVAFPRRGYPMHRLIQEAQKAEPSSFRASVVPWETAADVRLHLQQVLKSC
core dimer inh: HCV core protein dimerization inhibition. TR-FRET GST/Flag-core106 dimerization, 1536-well. inhibition, % at 5 µM. actives 0.33% (n = 300,000);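 active = inhibition above the mean of all tested compounds plus 3 SD, set per screening campaign, cut at about 45% in these data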
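Assay system: GST-tagged and Flag-tagged HCV core protein residues 1-106 / Times: compound-protein-antibody incubation 4 h at 22.5 °C / Signal: time-resolved FRET, ex 340 nm, em 617 and 671 nm / Evaluation: % inhibition based on acceptor/donor emission ratio / Benchmarks: wells lacking GST-core106 and wells with excess unlabelled core106 / Repeats: singlicate, one well per compound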
The depositor's hits bear a star; ? = inconclusive; nt = no result shown.

SMILES | HSF1 inh | AI-2 QS mod | ALR H2O2 inh | HSF1 activator | PHOSPHO1 block | core dimer inh
O=S1(=O)[C@H]2C[C@@H]3C=C[C@@]2(CN1Cc1ccc(F)cc1)O3 | 4 | 8 | nt | -9 | -2 | -2
COc1ccc(-c2nc(CSCC(=O)NCc3ccc4c(c3)OCO4)c(C)o2)cc1 | -1 | 5 | -5 | -13 | -7 | 2
CCOC(=O)c1c(N)sc(=S)c2c1CCC2 | -3 | -2 | -2 | -17 | 60* | 45
O=C(Nc1ccccc1)/C(=C\c1ccc(F)cc1)NC(=O)c1ccco1 | 0 | nt | -2 | 35 | -8 | 5
Cc1ccc(S(=O)(=O)CNC(=S)c2ccc3ccccc3c2)cc1 | 17 | 0 | -3 | 7 | 86* | 5
CCOC(=O)NN1C(=O)c2ccccc2NC1c1ccc(OC)c(OC)c1 (configuration not stated) | 5 | 26 | -4 | 2 | 9 | 2
COCCN(C(=O)Cc1cccs1)C(C(=O)NC1CCCC1)c1cc(OC)c(OC)c(OC)c1 (configuration not stated) | 2 | 16 | -11 | -11 | 62* | -2
CCN(CC)c1ccc(C2C(C(=O)OC)=C(C)NC(C)=C2C(=O)OC)cc1 | 3 | 25 | 99* | 10 | 7 | -3
CCC(C)N(C(=O)COC(=O)/C=C/c1ccc(O)c(OC)c1)C1CCS(=O)(=O)C1 (configuration not stated) | -5 | 13 | 94* | -6 | 1 | -6
Cn1c(N/N=C/c2cccs2)nc2c1c(=O)n(Cc1ccccc1)c(=O)n2C | 12 | 7 | ? | 19 | -14 | -4
Cc1cccc(/C=N/n2c(-c3ccccc3)n[nH]c2=S)c1O | 21 | nt | 91* | 19 | nt | 7
CN(C)C(=O)COc1ccc(S(=O)(=O)c2ccc(OCC(=O)N(C)C)cc2)cc1 | 6 | 25 | -53 | 13 | 18 | -2
C/C=C\C=C\C(=O)N1CC2(CC(c3cccc(NC(=O)CC)c3)=NO2)C[C@H]1C(N)=O (some centres not stated) | 2 | -2 | 0 | -8 | 31 | 48*
Cc1cccc(NC(=O)CSCC(=O)Nc2cccc3ncccc23)c1 | -6 | 13 | 99* | -2 | nt | -4
COCCCNC(=S)N1CCN(c2ccccc2)CC1 | 0 | 32 | 97* | 10 | 8 | -2
CCc1cc(=O)oc2cc(C)c(CN3CCCC(C)C3)c(O)c12 (configuration not stated) | 0 | 41 | 2 | -6 | -7 | 61*
CC(=O)c1cc(C(=O)N2CCCC(CCC(=O)N(C)CCc3ccccn3)C2)cs1 (configuration not stated) | -3 | 19 | -11 | -2 | 44 | -4
COc1cc2c(cc1OC)C(COc1cc(C)cc(C)c1)N(C(C)=O)CC2 (configuration not stated) | -4 | 15 | -1 | 0 | 27 | 11
O=C(Cc1ccccc1)Nc1cccc(N2C(=O)C=CC2=O)c1 | -62* | -88* | 17 | -70 | -14 | -4
Oc1[nH]c2ccccc2c1C=NCC1CCCO1 (configuration not stated) | 2 | -1 | 98* | 37 | 7 | -4
Cc1cc2cc(CN(Cc3ccco3)C(=S)NCC3CCCO3)c(=O)[nH]c2cc1C (configuration not stated) | 46 | 28 | 7 | 70* | 1 | 5
CN(C)CC(O)CN(c1ccccc1)c1ccccc1 (configuration not stated) | -9 | -10 | 99* | -7 | 24 | -1
Cc1ccc(N=Nc2ccc(O)cc2)c(Br)c1 | 21 | 7 | 92* | 61* | 29 | -9
Oc1ccc(/C=N/Nc2ccc(Cl)nn2)cc1O | 1 | 28 | 99* | 32 | nt | -20
Cc1[nH]c2ccccc2c1C(=O)CN1CCC(C)CC1 | -4 | 12 | -10 | -3 | 70* | -7
SMILES | HSF1 inh | AI-2 QS mod | ALR H2O2 inh | HSF1 activator | PHOSPHO1 block | core dimer inh
COc1cccc(NC(=S)N2CCC(c3ccc(C)cc3)C2)c1 (configuration not stated) | -11 | 4 | 2 | -23 | 28 | -3
CN(C1=C(NC(=O)c2ccccc2)C(=O)c2ccccc2C1=O)C1CCS(=O)(=O)C1 (configuration not stated) | 26 | 46 | nt | 66* | -4 | 20
COc1cc(-c2cc(-c3ccc(O)cc3)nc(N)c2C#N)ccc1O | 10 | 6 | 97* | 22 | 6 | 5
CCCCc1cc(=O)oc2cc(C)c(CN3CCCC3)c(O)c12 | 3 | 24 | -13 | 12 | 21 | 51*
CCCNC(=O)c1cc2c3ccccc3n(C)c2s1 | 3 | 30 | 99* | -2 | 3 | -12
CCOC(=O)C(=Cc1ccc(-c2ccsc2C(=O)OC)o1)C(=O)OCC | 75 | 2 | nt | 90* | 52 | 3
COc1ccc(S(=O)(=O)Nc2ccc(N(C)C(C)=O)cc2)cc1 | -13 | 20 | -2 | -4 | 9 | -11
N#Cc1ccccc1S(=O)(=O)N1CCN(C(=O)Cc2n[nH]c(=O)c3ccccc23)CC1 | nt | nt | 4 | nt | nt | nt
Cc1cccc(-n2c(Cc3ccccc3)n[nH]c2=S)c1 | -6 | 10 | 5 | -19 | -6 | 1
NC(=O)c1cccnc1Nc1ccccc1Cl | 4 | 14 | 0 | 33 | 4 | 1
Cn1c(=O)[nH]c(NCCc2ccc(O)cc2)c([N+](=O)[O-])c1=O | -4 | 15 | 81* | 4 | nt | -26
CNC(=O)c1ccsc1NC(=O)CCS(=O)(=O)c1ccccc1 | 1 | 24 | 70 | 18 | 43 | -4
COc1ccc(-c2csc(NC3OC(=O)c4c3ccc(OC)c4OC)n2)cc1OC (configuration not stated) | 43 | 4 | 8 | 60* | 19 | -2
CCOC(=O)C1=C(C)NC(=O)CC1c1cc2c(cc1[N+](=O)[O-])OCO2 (configuration not stated) | 7 | 5 | 91* | 8 | 12 | -6
N#Cc1cnn(-c2ccccc2)c1N | 2 | 24 | -6 | 4 | 11 | -6
CNC(=S)N/N=C/c1ccc(-c2cccc(C(=O)O)c2)o1 | -60* | 17 | 17 | -66 | 39 | -12
CCn1c(=O)c2c(nc3n2CCN3c2ccccc2)n(C)c1=O | -5 | -8 | -7 | 14 | -4 | -4
COc1ccc(Nc2cc(C)c3ccc(O)cc3n2)cc1 | 8 | 34 | 99* | 20 | 27 | -6
CS(=O)(=O)N1CCN(c2ccc(NC(=O)c3cccnc3Cl)cc2)CC1 | -9 | 36 | -10 | -16 | 100* | 3
Cc1ccc2c(c1)N(CC(=O)N1CCCCC1)C(=O)CO2 | 4 | 5 | 2 | 1 | -9 | -15
COc1cccc(OCC(=O)O)c1 | -4 | 16 | -4 | -1 | 23 | 0
CC12CCC(=O)N1C(C(=O)Nc1cccc3ccccc13)CS2 (configuration not stated) | 40 | 25 | -34 | 70* | -42 | 3
O=C(Nc1ccccc1C(=O)O)c1cccc(F)c1 | 6 | 18 | nt | -20 | nt | -1
